Measured values published in ChEMBL document CHEMBL3860043, “Non-Acidic Free Fatty Acid Receptor 4 Agonists with Antidiabetic Activity” (J Med Chem, 2016).
Converted amounts (≈) assume the structure as drawn. The source made the active and inactive calls. No cut-off for these calls is given here.

Legend:
[1] = biological target: T1, Free fatty acid receptor 1 (Homo sapiens, UniProt O14842); assay: Antagonist activity against human FFA1 expressed in human Flp-In T-REx293 cells assessed as as reduction in TUG424-induced response by Fura2-AM dye based calcium mobilization assay; type: functional, cell-based
T1 sequence (O14842 whole entry): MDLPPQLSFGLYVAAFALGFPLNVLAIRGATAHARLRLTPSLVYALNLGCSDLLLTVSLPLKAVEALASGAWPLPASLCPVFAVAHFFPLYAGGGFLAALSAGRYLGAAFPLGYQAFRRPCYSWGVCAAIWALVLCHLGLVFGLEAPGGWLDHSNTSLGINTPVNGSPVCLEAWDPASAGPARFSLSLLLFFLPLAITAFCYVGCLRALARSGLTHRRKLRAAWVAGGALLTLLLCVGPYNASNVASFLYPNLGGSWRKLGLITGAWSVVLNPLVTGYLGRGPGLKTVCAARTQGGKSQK
Summary of the method: (§1)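 Flp-In T-REx 293 cells with inducible human FFA1, seeded at 50000 cells/well and induced with 100 ng/ml doxycycline after 3-4 h adherence. Next day loaded with Fura2-AM for 45 min, washed, then preincubated 15 min in HBSS with test ligand before 300 nM agonist challenge. Fura2 340:380 ratio change read at 510 nm emission. Inhibition expressed as % reduction of the agonist response.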

[2] = biological target: T1, Free fatty acid receptor 1; assay: Antagonist activity against human FFA1 expressed in human Flp-In T-REx293 cells assessed as as reduction in 300 nM TUG424-induced response by Fura2-AM dye based calcium mobilization assay relative to untreated control; type: functional, cell-based; summary of the method: as §1
[3] = biological target: T2, Free fatty acid receptor 4 (Homo sapiens, UniProt Q5NUL3); assay: Agonist activity at human FFA4 expressed in human Flp-In T-REx293 cells by Fura2-AM dye based calcium mobilization assay; type: functional, cell-based
T2 sequence (Q5NUL3 whole entry): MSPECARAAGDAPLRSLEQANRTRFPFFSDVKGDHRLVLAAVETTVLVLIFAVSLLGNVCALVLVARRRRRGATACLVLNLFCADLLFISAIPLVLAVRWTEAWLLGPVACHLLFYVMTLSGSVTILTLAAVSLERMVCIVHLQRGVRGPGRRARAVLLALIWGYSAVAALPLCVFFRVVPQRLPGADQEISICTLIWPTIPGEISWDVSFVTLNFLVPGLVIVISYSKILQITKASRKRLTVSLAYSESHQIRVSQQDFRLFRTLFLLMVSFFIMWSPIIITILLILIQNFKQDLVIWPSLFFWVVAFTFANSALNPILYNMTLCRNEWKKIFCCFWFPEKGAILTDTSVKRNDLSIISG
Summary of the method: (§2)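 Flp-In T-REx 293 cells with doxycycline-inducible human FFA4 seeded at 50000 cells/well and induced overnight with 100 ng/ml doxycycline. Loaded with Fura2-AM for 45 min, washed three times in HBSS, equilibrated 15 min, then ligand added. Emission at 510 nm with 340/380 nm excitation; response is the change in 340:380 ratio. Efficacy relative to 100 µM reference agonist; 2-4 independent experiments, sigmoidal fits.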

[4] = biological target: T3, Free fatty acid receptor 4 (Homo sapiens) (UniProt Q5NUL3); assay: Agonist activity at human FFA4 expressed in human Flp-In T-REx293 cells by Fura2-AM dye based calcium mobilization assay relative to 100 uM […]; type: functional, cell-based; summary of the method: as §2
T3 sequence (whole entry): T2 sequence (Q5NUL3 whole entry)

[5] = biological target: T2, Free fatty acid receptor 4; assay: Agonist activity at C-terminal YFP-tagged human FFA4 expressed in HEK293 cells in presence of coelentrazine h by BRET based beta-arrestin-2 interaction assay; type: cell-based
Summary of the method: (§3)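 HEK293 cells co-transfected with C-terminal eYFP-fused human FFA4 and β-arrestin-2–Renilla luciferase; plated 24 h post-transfection, used 24 h later. After an HBSS wash, coelenterazine h (2.5 µM) for 15 min, with ligands present for the final 5 min, 37 °C. BRET taken as the 535/475 nm emission ratio. Efficacy relative to 100 µM reference agonist. Three-parameter sigmoidal fits; mean ± S.E. of 2-4 independent experiments.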

[6] = biological target: T3, Free fatty acid receptor 4 (Homo sapiens); assay: Agonist activity at C-terminal YFP-tagged human FFA4 expressed in HEK293 cells in presence of coelentrazine h by BRET based beta-arrestin-2 interaction assay relative to 100 uM […]; type: cell-based; summary of the method: as §3
[7] = Lipophilicity, log D of the compound at pH 7.4; type: physicochemical; conditions: buffer
[8] = tested on: Mus musculus; assay: Reduction in plasma glucose level in mouse at 10 mg/kg, po dosed 15 mins before oral glucose challenge by OGTT method; type: functional, organism-based
Summary of the method: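 Mice fasted 5 h and given compound orally at 10 mg/kg, 15 min before an oral glucose load of 3 g/kg. Tail-tip blood sampled under local anesthetic 30 min before and immediately before the load, and at 30, 60, 90, 120 and 180 min after it. Glucose measured in duplicate by glucose oxidase colorimetric assay; n=6 mice per group.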

[9] = biological target: T4, Free fatty acid receptor 4 (Mus musculus, UniProt Q7TMA4); assay: Agonist activity mouse FFA4 by Gq-dependent calcium mobilization assay; type: functional
T4 sequence (Q7TMA4 whole entry): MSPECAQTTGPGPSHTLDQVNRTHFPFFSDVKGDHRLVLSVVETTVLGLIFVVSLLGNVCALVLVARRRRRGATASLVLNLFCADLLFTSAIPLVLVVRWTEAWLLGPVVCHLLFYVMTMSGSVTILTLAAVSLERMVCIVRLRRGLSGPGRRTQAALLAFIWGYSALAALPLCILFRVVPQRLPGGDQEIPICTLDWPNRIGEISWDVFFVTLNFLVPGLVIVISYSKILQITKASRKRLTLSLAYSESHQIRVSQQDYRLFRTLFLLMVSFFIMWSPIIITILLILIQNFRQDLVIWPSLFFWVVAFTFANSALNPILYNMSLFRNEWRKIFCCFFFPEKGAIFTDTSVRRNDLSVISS

[10] = Solubility in PBS buffer; type: physicochemical

| Structure (SMILES) | IC50 [1] | Imax [2] | EC50 [3] | Emax [4] | EC50 [5] | EC50 ([5]; read-out: pEC50 (converted)) | Emax [6] | logD [7] | Activity [8] | EC50 [9] | solubility [10] |
| --- | --- | --- | --- | --- | --- | --- | --- | --- | --- | --- | --- |
| O=S1(=O)c2ccccc2CN1c1cc(F)cc(Oc2ccccc2)c1 | 3.89 µM | 47% | 0.38 µM | 78% | < 10 µM | 0.234 µM | 101% | – | – | – | – |
| N#Cc1ccccc1Oc1cc(F)cc(N2Cc3ccccc3S2(=O)=O)c1 | > 100 µM | – | – | – | – | 16.2 µM | 76% | – | – | – | – |
| O=S1(=O)c2ccccc2CN1c1cccc(Oc2ccccn2)c1 | > 100 µM | – | 1.02 µM | 93% | – | 1.55 µM | 102% | – | – | – | – |
| O=S(=O)(Nc1ccc(Oc2ccccc2)cc1)c1ccc(F)cc1 | 12.9 µM | 95% | – | – | – | 3.55 µM | 52% | – | – | – | – |
| N#CCc1cccc(Oc2cc(F)cc(N3Cc4ccccc4S3(=O)=O)c2)c1 | 20 µM | 44% | – | – | – | 5.25 µM | 57% | – | – | – | – |
| CCCCc1ccc(NS(=O)(=O)c2ccc(F)cc2)cc1 | 8.13 µM | 68% | – | – | – | 5.37 µM | 76% | – | – | – | – |
| O=S1(=O)c2ccccc2CN1c1cc(F)cc(Oc2cccnc2)c1 | > 100 µM | – | 0.302 µM | 115% | – | 0.437 µM | 107% | 3.12 | Active | 0.0832 µM | 11 µM (≈ 3.92 µg/mL) |
| N#Cc1ccc(Oc2cc(F)cc(N3Cc4ccccc4S3(=O)=O)c2)cc1 | 0.617 µM | 43% | 2.34 µM | 29% | – | 1.66 µM | 87% | – | – | – | – |
| O=S1(=O)c2ccccc2CN1c1cc(F)cc(Oc2ccncc2)c1 | > 100 µM | – | 1.7 µM | 120% | – | 1.26 µM | 97% | – | – | – | – |
| O=S1(=O)c2ccccc2CN1c1cc(F)cc(OCc2ccccc2)c1 | 2.45 µM | 36% | – | – | – | > 100 µM | – | – | – | – | – |
| O=S1(=O)c2ccccc2CN1c1cccc(Oc2ccccc2)c1 | 0.174 µM | 39% | 0.209 µM | 105% | – | 0.245 µM | 95% | – | – | – | – |
